Assays:
[1] = Protein binding in human plasma; assay type: ADME, cell-free; settings: read-out: PPB (converted)
[2] = Oral bioavailability in dog at 5 mg/kg by LC-MS/MS analysis; assay type: ADME, organism-based, Canis lupus familiaris; settings: in vivo
[3] = Cmax in guinea pig at 22.4 mg/kg; assay type: ADME, organism-based, Cavia porcellus; design: dose 22.4 mg/kg; settings: in vivo
[4] = Plasma concentration in mouse at 3 mg/kg; assay type: ADME, organism-based; settings: in vivo
Summary of the method: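 Plasma exposure for a 3 mg/kg oral dose in mice was predicted from the mouse PK study, not measured directly. It was expressed as ng/mL and converted to µM.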

[5] = biological target: 5-hydroxytryptamine receptor 5A (Homo sapiens) (UniProt P47898); assay: Displacement of […] from recombinant human 5-HT5A at 10 uM after 60 mins by scintillation counting method relative to control
5-hydroxytryptamine receptor 5A (Homo sapiens), sequence (P47898 whole entry): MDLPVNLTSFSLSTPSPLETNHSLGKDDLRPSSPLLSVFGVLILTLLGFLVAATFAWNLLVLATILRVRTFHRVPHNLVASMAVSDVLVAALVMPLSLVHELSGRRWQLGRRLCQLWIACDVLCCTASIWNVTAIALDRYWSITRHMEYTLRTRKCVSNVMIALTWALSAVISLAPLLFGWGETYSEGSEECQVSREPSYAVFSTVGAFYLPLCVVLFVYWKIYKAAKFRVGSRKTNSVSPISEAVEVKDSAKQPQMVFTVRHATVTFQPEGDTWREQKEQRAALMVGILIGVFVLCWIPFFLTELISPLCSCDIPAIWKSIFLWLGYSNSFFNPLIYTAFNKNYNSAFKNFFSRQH

[6] = AUClast in dog at 5 mg/kg, po by LC-MS/MS analysis; assay type: ADME, organism-based, Canis lupus familiaris; design: dose 5 mg/kg, route oral, time 0 - last; settings: in vivo
[7] = Half life in dog at 5 mg/kg, po by LC-MS/MS analysis; assay type: ADME, organism-based, Canis lupus familiaris; settings: in vivo
[8] = Volume of distribution at steady state in rat at 2 mg/kg, iv by LC-MS/MS analysis; assay type: ADME, organism-based; settings: in vivo, read-out: Vdss
[9] = test system: Mus musculus; assay: Antidiabetic activity in diet-induced obese C57Bl/6 mouse model assessed as change in plasma glucose AUC at 0.3 mg/kg, po administered 30 mins prior to glucose challenge measured up to 90 mins post dose by OGTT; assay type: functional
Summary of the method: (§1)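 Diet-induced obese mice dosed orally at 0.1–3.0 mg/kg 30 min before an oral glucose load (time 0). Glucose followed from 30 min pre-glucose to 90 min post-glucose. Saxagliptin 1 mg/kg was the positive control.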

[10] = Cmax in dog at 5 mg/kg, po by LC-MS/MS analysis; assay type: ADME, organism-based, Canis lupus familiaris; design: dose 5 mg/kg, route oral; settings: in vivo
[11] = biological target: Free fatty acid receptor 1 (Homo sapiens, UniProt O14842); assay: Agonist activity at human GPR40; assay type: functional
Free fatty acid receptor 1, sequence (O14842 whole entry): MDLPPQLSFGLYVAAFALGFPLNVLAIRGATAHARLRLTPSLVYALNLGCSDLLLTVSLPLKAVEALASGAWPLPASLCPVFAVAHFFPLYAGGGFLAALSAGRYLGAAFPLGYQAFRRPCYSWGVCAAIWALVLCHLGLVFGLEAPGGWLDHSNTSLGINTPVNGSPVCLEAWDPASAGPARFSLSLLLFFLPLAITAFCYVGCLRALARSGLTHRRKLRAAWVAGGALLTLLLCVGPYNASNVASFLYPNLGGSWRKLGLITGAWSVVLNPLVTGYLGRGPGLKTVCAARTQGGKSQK

[12] = Half life in rat at 2 mg/kg, iv by LC-MS/MS analysis; assay type: ADME, organism-based; settings: in vivo
[13] = test system: Mus musculus; assay: Antiobesity activity in diet-induced obesity C57Bl6/J mouse model assessed as basal insulin level in plasma at 10 mg/kg bid for 15 days measured on day 15 post 6 hrs fasting (reference value: 16959 +/- 4943 pg/ml); assay type: functional
[14] = Half life in rat liver microsomes; assay type: ADME, microsome
[15] = biological target: Cytochrome P450 2C19 (Homo sapiens, UniProt P33261); assay: Inhibition of CYP2C19 (unknown origin); assay type: ADME
Cytochrome P450 2C19, sequence (P33261 whole entry): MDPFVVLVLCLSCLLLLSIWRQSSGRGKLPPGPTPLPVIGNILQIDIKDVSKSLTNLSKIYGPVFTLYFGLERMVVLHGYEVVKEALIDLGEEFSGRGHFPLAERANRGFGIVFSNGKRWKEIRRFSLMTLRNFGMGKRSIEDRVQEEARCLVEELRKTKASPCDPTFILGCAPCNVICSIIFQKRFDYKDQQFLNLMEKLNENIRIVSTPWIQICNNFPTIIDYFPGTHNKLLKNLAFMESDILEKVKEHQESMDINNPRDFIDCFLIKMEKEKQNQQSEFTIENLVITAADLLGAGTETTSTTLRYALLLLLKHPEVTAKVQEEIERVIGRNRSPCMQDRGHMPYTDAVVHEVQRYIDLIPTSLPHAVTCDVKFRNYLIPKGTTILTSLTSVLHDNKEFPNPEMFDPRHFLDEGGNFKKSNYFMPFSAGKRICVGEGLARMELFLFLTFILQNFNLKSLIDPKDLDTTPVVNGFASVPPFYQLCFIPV

[16] = test system: Cavia porcellus; assay: Cardiotoxicity in guinea pig assessed as decrease in mean arterial blood pressure at 22.4 mg/kg; assay type: toxicity, organism-based; design: scale not given: the % may be the effect or the level left; settings: in vivo
[17] = organism: Rattus norvegicus; assay: Displacement of [35S]TBPS from rat GABA-gated chloride channel at 10 uM after 120 mins by scintillation counting method
[18] = test system: Mus musculus; assay: Antiobesity activity in diet-induced obesity C57Bl6/J mouse model assessed as reduction in body weight at 30 mg/kg qd for 15 days measured on day 15 post 6 hrs fasting relative to control; assay type: functional; design: scale not given: the % may be the effect or the level left
[19] = AUClast in mouse at 14.6 mg/kg, po by LC-MS/MS analysis; assay type: ADME, organism-based; design: dose 14.6 mg/kg, route oral, time 0 - last; settings: in vivo
[20] = test system: Mus musculus; assay: Antidiabetic activity in po dosed diet-induced obese C57Bl/6 mouse model assessed as decrease in plasma glucose AUC administered 30 mins prior to glucose challenge measured up to 90 mins post dose by OGTT; assay type: functional, organism-based; summary of the method: as §1
[21] = test system: Mus musculus; assay: Antiobesity activity in diet-induced obesity C57Bl6/J mouse model assessed as basal insulin level in plasma at 10 mg/kg qd for 15 days measured on day 15 post 6 hrs fasting (reference value: 16959 +/- 4943 pg/ml); assay type: functional
[22] = Volume of distribution at steady state in dog at 1 mg/kg, iv by LC-MS/MS analysis; assay type: ADME, organism-based, Canis lupus familiaris; settings: in vivo, read-out: Vdss
[23] = test system: Mus musculus; assay: Antiobesity activity in diet-induced obesity C57Bl6/J mouse model assessed as change in plasma glucose level at 10 mg/kg qd for 15 days measured on day 15 post 6 hrs fasting; assay type: functional
[24] = Half life in dog at 1 mg/kg, iv by LC-MS/MS analysis; assay type: ADME, organism-based, Canis lupus familiaris; settings: in vivo
[25] = Half life in mouse liver microsomes; assay type: ADME, microsome
[26] = Protein binding in rat plasma; assay type: ADME, cell-free; settings: read-out: PPB (converted)
[27] = Oral bioavailability in rat at 10 mg/kg by LC-MS/MS analysis; assay type: ADME, organism-based; settings: in vivo
[28] = Half life in mouse at 1.15 mg/kg, iv by LC-MS/MS analysis; assay type: ADME, organism-based; settings: in vivo
[29] = Protein binding in mouse plasma; assay type: ADME, cell-free; settings: read-out: PPB (converted)
[30] = biological target: 5-hydroxytryptamine receptor 2B (Homo sapiens) (UniProt P41595); assay: Displacement of [125I](+/-)DOI from recombinant human 5-HT2B at 10 uM after 60 mins by scintillation counting method relative to control
5-hydroxytryptamine receptor 2B (Homo sapiens), sequence (P41595 whole entry): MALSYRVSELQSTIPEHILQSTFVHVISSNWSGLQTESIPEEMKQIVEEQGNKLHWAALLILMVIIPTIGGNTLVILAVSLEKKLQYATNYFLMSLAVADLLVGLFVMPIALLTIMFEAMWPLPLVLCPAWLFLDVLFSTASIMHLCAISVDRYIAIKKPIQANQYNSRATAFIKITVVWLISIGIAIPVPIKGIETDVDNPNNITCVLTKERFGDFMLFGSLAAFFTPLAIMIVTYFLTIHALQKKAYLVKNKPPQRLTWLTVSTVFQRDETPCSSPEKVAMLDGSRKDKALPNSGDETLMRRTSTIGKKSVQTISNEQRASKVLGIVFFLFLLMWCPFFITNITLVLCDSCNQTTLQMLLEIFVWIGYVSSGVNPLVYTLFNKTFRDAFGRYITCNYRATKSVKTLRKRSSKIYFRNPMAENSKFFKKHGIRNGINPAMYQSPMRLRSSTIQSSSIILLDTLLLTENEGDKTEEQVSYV

[31] = test system: Cavia porcellus; assay: Cardiotoxicity in guinea pig assessed as effect on ECG morphology at 22.4 mg/kg; assay type: toxicity, organism-based; settings: in vivo
[32] = test system: Mus musculus; assay: Antidiabetic activity in diet-induced obese C57Bl/6 mouse model assessed as change in plasma glucose AUC at 0.1 mg/kg, po administered 30 mins prior to glucose challenge measured up to 90 mins post dose by OGTT; assay type: functional; summary of the method: as §1
[33] = test system: Mus musculus; assay: Antiobesity activity in diet-induced obesity C57Bl6/J mouse model assessed as final insulin level in plasma at 10 mg/kg bid for 15 days measured on day 15 post 6 hrs fasting (reference value: 7304 +/- 2967 pg/ml); assay type: functional
[34] = test system: Mus musculus; assay: Antiobesity activity in diet-induced obesity C57Bl6/J mouse model assessed as basal glucose level in plasma at 30 mg/kg qd for 15 days measured on day 15 post 6 hrs fasting (reference value: 187 +/- 24 mg/dL); assay type: functional
[35] = test system: Cavia porcellus; assay: Cardiotoxicity in guinea pig assessed as effect on heart rate at 22.4 mg/kg; assay type: toxicity, organism-based; settings: in vivo
[36] = test system: Mus musculus; assay: Antiobesity activity in diet-induced obesity C57Bl6/J mouse model assessed as final glucose level in plasma at 10 mg/kg bid for 15 days measured on day 15 post 6 hrs fasting (reference value: 184 +/- 30 mg/dL); assay type: functional
[37] = biological target: Cytochrome P450 2D6 (Homo sapiens, UniProt P10635); assay: Inhibition of CYP2D6 (unknown origin); assay type: ADME
Cytochrome P450 2D6, sequence (P10635 whole entry): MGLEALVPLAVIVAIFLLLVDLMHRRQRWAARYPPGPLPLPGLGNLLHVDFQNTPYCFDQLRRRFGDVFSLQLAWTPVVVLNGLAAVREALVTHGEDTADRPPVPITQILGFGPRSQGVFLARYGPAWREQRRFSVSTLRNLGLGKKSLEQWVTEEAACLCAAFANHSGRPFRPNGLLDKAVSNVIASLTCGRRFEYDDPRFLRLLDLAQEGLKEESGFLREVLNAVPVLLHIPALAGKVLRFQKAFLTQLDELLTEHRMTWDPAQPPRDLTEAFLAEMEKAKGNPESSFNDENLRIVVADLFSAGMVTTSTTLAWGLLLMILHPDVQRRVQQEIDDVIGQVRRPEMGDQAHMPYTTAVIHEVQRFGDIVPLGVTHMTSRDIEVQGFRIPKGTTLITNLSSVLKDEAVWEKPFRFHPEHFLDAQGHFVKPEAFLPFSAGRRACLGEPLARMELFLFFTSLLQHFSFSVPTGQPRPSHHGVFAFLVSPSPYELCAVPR

[38] = test system: Cavia porcellus; assay: Cardiotoxicity in guinea pig assessed as effect on QRS interval at 22.4 mg/kg; assay type: toxicity, organism-based; settings: in vivo
[39] = biological target: T1, Free fatty acid receptor 4 (Rattus norvegicus, UniProt Q2AC31); assay: Agonist activity at recombinant rat GPR120 expressed in HEK293 cells; assay type: functional, cell-based
T1 sequence (Q2AC31 whole entry): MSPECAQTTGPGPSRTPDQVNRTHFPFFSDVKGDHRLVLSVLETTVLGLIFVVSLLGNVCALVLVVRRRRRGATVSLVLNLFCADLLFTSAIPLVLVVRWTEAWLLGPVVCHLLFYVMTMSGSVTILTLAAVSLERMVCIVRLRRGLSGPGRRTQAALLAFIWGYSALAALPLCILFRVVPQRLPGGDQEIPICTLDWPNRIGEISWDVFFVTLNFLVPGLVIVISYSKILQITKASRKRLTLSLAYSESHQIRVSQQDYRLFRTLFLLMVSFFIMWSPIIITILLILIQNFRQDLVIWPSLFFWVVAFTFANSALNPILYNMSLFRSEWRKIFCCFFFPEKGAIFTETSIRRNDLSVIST

- fraction unbound [1]: 0.0008
- bioavailability [2]: 145%
- Cmax [3]: 105 µg/mL
- concentration [4]: 8.64 µM
- inhibition [5]: 58%
- AUC(0-t) [6]: 47900 ng·h/mL
- half-life [7]: 4.37 h
- Vd [8]: 0.42 L/kg
- Cmax [10]: 8.92 µg/mL
- EC50 [11]: 3340 nM
- half-life [12]: 1.64 h
- half-life [14]: 2.2 h
- INH [15]: 10 µM
- inhibition [17]: 66%
- AUC(0-t) [19]: 81700 ng·h/mL
- Vd [22]: 0.52 L/kg
- half-life [24]: 4.72 h
- half-life [25]: 2.58 h
- fraction unbound [26]: 0.0017
- bioavailability [27]: 116%
- half-life [28]: 4.14 h
- fraction unbound [29]: 0.0037
- inhibition [30]: 62%
- INH [37]: > 10 µM
- EC50 [39]: 713 nM
SMILES: O=C(O)CCc1cc(F)c(OCc2c(C(F)(F)F)ccn2-c2ccc(Cl)cc2)c(F)c1
- Activity [9]: -9%
- Activity [13]: 16966 pg/mL
- Activity [16]: 10%
- Activity [18]: 4.6%
- Activity [20]: Dose-dependent effect
- Activity [21]: 17395 pg/mL
- Activity [23]: -23.7 mg/dL
- Activity [31]: Non-Toxic
- Activity [32]: 8%
- Activity [33]: 6225 pg/mL
- Activity [34]: 201 mg/dL
- Activity [35]: Non-Toxic
- Activity [36]: 170 mg/dL
- Activity [38]: Non-Toxic

From ChEMBL document CHEMBL4184291, “Discovery of N-arylpyrroles as agonists of GPR120 for the treatment of type II diabetes” (Bioorg Med Chem Lett, 2018)
